Laboratory results reported in ChEMBL document CHEMBL1128440 (J Med Chem, 1995).

Assays:
Rattus norvegicus [1] = organism: Rattus norvegicus; assay: Tissue biodistribution into estrogen-primed immature female rat bone at 3 hr time interval; type: ADME, organism-based, Bone element; conditions: in vivo
In short: (§1)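 Immature female Sprague-Dawley rats (25 days old, ≈50 g, five per time point) primed with estradiol, 5 μg sc daily for 2 days in 50% ethanol/sunflower seed oil, used 24 h after the last injection. The 18F-labeled ligand was given iv by tail vein in 10% ethanol/saline. Decapitated at 1 or 3 h; blood and organs weighed and gamma-counted. Reported as %ID/g ± SD, n = 5.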

Rattus norvegicus [2] = organism: Rattus norvegicus; assay: Tissue biodistribution into estrogen-primed immature female rat uterus/blood at 1 hr blocked time interval; type: ADME, organism-based; conditions: in vivo; in short: as §1
Rattus norvegicus [3] = organism: Rattus norvegicus; assay: Tissue biodistribution into estrogen-primed immature female rat kidney at 1 hr time interval; type: ADME, organism-based; conditions: in vivo; in short: as §1
Rattus norvegicus [4] = organism: Rattus norvegicus; assay: Tissue biodistribution into estrogen-primed immature female rat kidney at 1 hr blocked time interval; type: ADME, organism-based; conditions: in vivo; in short: as §1
Rattus norvegicus [5] = organism: Rattus norvegicus; assay: Tissue biodistribution into estrogen-primed immature female rat liver at 1 hr time interval; type: ADME, organism-based; conditions: in vivo; in short: as §1
Rattus norvegicus [6] = organism: Rattus norvegicus; assay: Tissue biodistribution into estrogen-primed immature female rat ovaries at 1 hr blocked time interval; type: ADME, organism-based; conditions: in vivo; in short: as §1
Rattus norvegicus [7] = organism: Rattus norvegicus; assay: Tissue biodistribution into estrogen-primed immature female rat brain at 1 hr blocked time interval; type: ADME, organism-based; conditions: in vivo; in short: as §1
Rattus norvegicus [8] = organism: Rattus norvegicus; assay: Tissue biodistribution into estrogen-primed immature female rat blood at 1 hr low time interval; type: ADME, organism-based; conditions: in vivo; in short: as §1
Rattus norvegicus [9] = organism: Rattus norvegicus; assay: Tissue biodistribution into estrogen-primed immature female rat fat at 1 hr low time interval; type: ADME, organism-based, Adipose tissue; conditions: in vivo; in short: as §1
Rattus norvegicus [10] = organism: Rattus norvegicus; assay: Tissue biodistribution into estrogen-primed immature female rat muscle at 3 hr time interval; type: ADME, organism-based; conditions: in vivo; in short: as §1
Rattus norvegicus [11] = organism: Rattus norvegicus; assay: Tissue biodistribution into estrogen-primed immature female rat fat at 1 hr blocked time interval; type: ADME, organism-based, Adipose tissue; conditions: in vivo; in short: as §1
Rattus norvegicus [12] = organism: Rattus norvegicus; assay: Tissue biodistribution into estrogen-primed immature female rat muscle at 1 hr time interval; type: ADME, organism-based; conditions: in vivo; in short: as §1
Rattus norvegicus [13] = organism: Rattus norvegicus; assay: Tissue biodistribution into estrogen-primed immature female rat lung at 1 hr low time interval; type: ADME, organism-based; conditions: in vivo; in short: as §1
Rattus norvegicus [14] = organism: Rattus norvegicus; assay: Tissue biodistribution into estrogen-primed immature female rat brain at 1 hr low time interval; type: ADME, organism-based; conditions: in vivo; in short: as §1
[15] = target: T1, Progesterone receptor (Homo sapiens) (UniProt P06401); assay: Relative binding affinity against progesterone receptor at 0 degree Celsius determined in a competitive radiometric binding assay (R5020=100%).
T1 sequence (whole entry): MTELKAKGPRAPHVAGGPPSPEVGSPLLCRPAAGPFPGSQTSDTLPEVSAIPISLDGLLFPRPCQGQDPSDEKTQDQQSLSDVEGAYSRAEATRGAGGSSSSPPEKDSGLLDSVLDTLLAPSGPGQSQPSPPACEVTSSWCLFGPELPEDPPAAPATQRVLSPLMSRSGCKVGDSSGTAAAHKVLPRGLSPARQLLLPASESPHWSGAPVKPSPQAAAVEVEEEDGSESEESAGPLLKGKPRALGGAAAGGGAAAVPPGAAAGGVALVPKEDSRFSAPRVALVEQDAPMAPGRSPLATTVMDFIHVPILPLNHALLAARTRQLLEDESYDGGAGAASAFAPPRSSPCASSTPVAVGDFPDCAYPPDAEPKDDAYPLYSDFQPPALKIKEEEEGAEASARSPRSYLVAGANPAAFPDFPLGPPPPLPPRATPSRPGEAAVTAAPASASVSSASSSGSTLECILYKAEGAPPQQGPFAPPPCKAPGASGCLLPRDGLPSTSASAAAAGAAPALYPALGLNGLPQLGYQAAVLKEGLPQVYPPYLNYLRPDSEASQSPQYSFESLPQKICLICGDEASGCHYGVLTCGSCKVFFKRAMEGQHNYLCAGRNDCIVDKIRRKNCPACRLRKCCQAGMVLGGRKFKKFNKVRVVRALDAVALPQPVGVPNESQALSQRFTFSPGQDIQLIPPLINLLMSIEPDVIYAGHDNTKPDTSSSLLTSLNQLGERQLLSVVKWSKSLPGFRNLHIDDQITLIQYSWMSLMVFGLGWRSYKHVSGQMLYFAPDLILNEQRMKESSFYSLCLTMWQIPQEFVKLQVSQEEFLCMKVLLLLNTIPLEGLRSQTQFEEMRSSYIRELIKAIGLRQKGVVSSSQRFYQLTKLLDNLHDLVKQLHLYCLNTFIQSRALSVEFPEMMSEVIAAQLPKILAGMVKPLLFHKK
In short: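 Competitive radiometric binding at 0 °C against tritium-labeled R5020 as the standard (RBA = 100). Values are the average of two experiments.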

Rattus norvegicus [16] = organism: Rattus norvegicus; assay: Tissue biodistribution into estrogen-primed immature female rat ovaries at 3 hr time interval; type: ADME, organism-based, Female gonad; conditions: in vivo; in short: as §1
Rattus norvegicus [17] = organism: Rattus norvegicus; assay: Tissue biodistribution into estrogen-primed immature female rat ovaries at 1 hr low time interval; type: ADME, organism-based, Female gonad; conditions: in vivo; in short: as §1
Rattus norvegicus [18] = organism: Rattus norvegicus; assay: Tissue biodistribution into estrogen-primed immature female rat uterus/blood at 1 hr low time interval; type: ADME, organism-based; conditions: in vivo; in short: as §1
Rattus norvegicus [19] = organism: Rattus norvegicus; assay: Tissue biodistribution into estrogen-primed immature female rat uterus/blood at 1 hr time interval; type: ADME, organism-based; conditions: in vivo; in short: as §1
[20] = Partition coefficient (logP); type: physicochemical; conditions: octanol/water; read-out: logP
In short: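 log P(o/w) (octanol/water) estimated by a reversed-phase HPLC method.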

Rattus norvegicus [21] = organism: Rattus norvegicus; assay: Tissue biodistribution into estrogen-primed immature female rat brain at 3 hr time interval; type: ADME, organism-based; conditions: in vivo; in short: as §1
Rattus norvegicus [22] = organism: Rattus norvegicus; assay: Tissue biodistribution into estrogen-primed immature female rat blood at 1 hr time interval; type: ADME, organism-based; conditions: in vivo; in short: as §1
Rattus norvegicus [23] = organism: Rattus norvegicus; assay: Tissue biodistribution into estrogen-primed immature female rat muscle at 1 hr low time interval; type: ADME, organism-based; conditions: in vivo; in short: as §1
Rattus norvegicus [24] = organism: Rattus norvegicus; assay: Tissue biodistribution into estrogen-primed immature female rat lung at 1 hr time interval; type: ADME, organism-based; conditions: in vivo; in short: as §1
Rattus norvegicus [25] = organism: Rattus norvegicus; assay: Tissue biodistribution into estrogen-primed immature female rat kidney at 1 hr low time interval; type: ADME, organism-based; conditions: in vivo; in short: as §1
Rattus norvegicus [26] = organism: Rattus norvegicus; assay: Tissue biodistribution into estrogen-primed immature female rat muscle at 1 hr blocked time interval; type: ADME, organism-based; conditions: in vivo; in short: as §1

Injected dose/g (Rattus norvegicus [1]): 1.51% | uterus/blood ratio (Rattus norvegicus [2]): 2.47 | Injected dose/g (Rattus norvegicus [3]): 1.59% | Injected dose/g (Rattus norvegicus [4]): 1.84% | Injected dose/g (Rattus norvegicus [5]): 1.26% | Injected dose/g (Rattus norvegicus [6]): 1.52% | Injected dose/g (Rattus norvegicus [7]): 0.49% | Injected dose/g (Rattus norvegicus [8]): 0.35% | Injected dose/g (Rattus norvegicus [9]): 1.86% | Injected dose/g (Rattus norvegicus [10]): 0.2% | Injected dose/g (Rattus norvegicus [11]): 3.48% | Injected dose/g (Rattus norvegicus [12]): 0.64% | Injected dose/g (Rattus norvegicus [13]): 1.23% | Injected dose/g (Rattus norvegicus [14]): 0.34% | RBA [15]: 173 | Injected dose/g (Rattus norvegicus [16]): 2.66% | Injected dose/g (Rattus norvegicus [17]): 1.58% | Injected dose/g (Rattus norvegicus [18]): 10% | Uterus to blood concentration ratio (Rattus norvegicus [19]): 20.09% | logP [20]: 4.13 | Injected dose/g (Rattus norvegicus [21]): 0.19% | Injected dose/g (Rattus norvegicus [22]): 0.32% | Injected dose/g (Rattus norvegicus [23]): 0.25% | Injected dose/g (Rattus norvegicus [24]): 1.92% | Injected dose/g (Rattus norvegicus [25]): 0.97% | Injected dose/g (Rattus norvegicus [26]): 0.54%
Structure (SMILES): CC1(c2ccco2)O[C@@H]2CC3C4CCC5=CC(=O)CC[C@@H]5C4CC[C@]3(C)[C@]2(C(=O)CF)O1 (stereo partly specified)
